Data reported in ChEMBL document CHEMBL1131113, “Design and synthesis of [2-(8,9-dioxo-2,6-diazabicyclo[5.2.0]non-1(7)-en-2-yl)-ethyl]phosphonic acid (EAA-090), a potent N-methyl-D-aspartate antagonist, via the use of 3-cyclobutene-1,2-dione as an achiral alpha-amino acid bioisostere” (J Med Chem, 1998).

Key:
Mus musculus = assay: Effective dose against NMDA-induced lethality in mice on ip administration; type: functional
[1] = biological target: T1, Glutamate NMDA receptor (Rattus norvegicus) (UniProt P35439+Q00959+Q00960+Q00961+Q62645+Q8VHN2+Q9R1M7); assay: Tested in vitro at 10000 nM for binding affinity at N-methyl-D-aspartate glutamate receptor by measuring displacement of [3H]CPP from crude synaptic membrane preparations obtained from rat brain
Procedure, shortened: (§1)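 Crude synaptic membranes, thawed, washed once in Tris-HCl, resuspended at 0.3–0.5 mg protein/mL (Lowry). Affinity from displacement of [3H]CPP binding per Murphy's method.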

Glutamate NMDA receptor [2] = assay: Tested in vitro for antagonistic activity at N-methyl-D-aspartate glutamate receptor by measuring displacement of [3H]TCP from crude synaptic membrane preparations obtained from rat brain; type: functional
Procedure, shortened: (§2)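 Same membranes incubated in triplicate 60 min at 25 °C with 2.5 nM [3H]TCP, 3 μM L-glutamate, 1 μM glycine, test drug. Nonspecific binding defined with 100 μM MK-801. Vacuum filtration on 0.1% PEI-pretreated filters, ice-cold buffer rinses, scintillation counting. IC50 with 95% confidence limits by nonlinear logistic regression over 5–10 concentrations.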

Glutamate NMDA receptor [3] = assay: Displacement of [3H]CPP from rat brain synaptic membrane N-methyl-D-aspartate glutamate receptor; procedure, shortened: as §1
Rattus norvegicus = organism: Rattus norvegicus; assay: Effect on infarct volume in the rat was determined by rat permanent focal ischemia model; type: functional
Procedure, shortened: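 Male Fisher-344 rats (290–310 g) under 2–4% isoflurane. Right common carotid occluded and distal MCA electrocoagulated transcranially, body temperature 37 ± 1 °C. Single iv bolus via tail vein (1 mL/kg, 10 mg/kg in 0.9% NaCl) 5 min post-occlusion. At 24 h, cresyl violet-stained 20 μm frozen sections at 400-μm intervals; infarct volume by image analysis; mean ± SE.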

[4] = biological target: T1, Glutamate NMDA receptor (Rattus norvegicus); assay: Tested in vitro at 100 uM for antagonistic activity at N-methyl-D-aspartate glutamate receptor by measuring displacement of [3H]TCP from crude synaptic membrane preparations obtained from rat brain; type: functional; procedure, shortened: as §2

Compound | ED50 (Mus musculus) [mg/kg] | inhibition [1] [%] | IC50 (Glutamate NMDA receptor [2]) [nM] | IC50 (Glutamate NMDA receptor [3]) [nM] | Infarct volume (Rattus norvegicus) [mm**3] | inhibition [4] [%]
O=C1C2=NCCCN(CCc3nnn[nH]3)C2=C1O | > 5 | 41 | > 100000 | – | – | –
O=C1C2=NCCCN(CCCP(=O)(O)O)C2=C1O | > 10 | – | > 100000 | > 1000 | – | –
O=C1C(O)=C2/C1=N\CCCCN2CCP(=O)(O)O | > 3 | – | 36000 | 49 | – | –
O=C1C2=NCCCN(C/C=C/P(=O)(O)O)C2=C1O | > 5 | – | > 100000 | > 10000 | – | –
O=c1c2c(c1=O)N(CCP(=O)(O)O)CCCN2 [PERZINFOTEL] | 2.1 | – | 7600 | 30 | 43.2 | –
O=C(O)[C@@H]1C[C@H](CP(=O)(O)O)CCN1 (single isomer, unassigned) [SELFOTEL] | 1.5 | – | 22000 | – | – | –
O=C1C2=NCCN(CCP(=O)(O)O)C2=C1O | 6.1 | – | 29000 | 92 | – | –
O=C1C2=NCCCN(Cc3nn[nH]n3)C2=C1O | > 10 | – | 18000 | 38 | – | –
O=C([O-])CCN1CCCN=C2C(=O)C(O)=C21.[Na+] | > 20 | – | – | 340 | – | 53
O=C([O-])CN1CCCN=C2C(=O)C(O)=C21.[Na+] | > 20 | – | – | 550 | – | 64
CC1(C)CN=C2C(=O)C(O)=C2N(CCP(=O)(O)O)C1 | 22 | – | – | 280 | – | 59
O=C1C2=NCC(O)CN(CCP(=O)(O)O)C2=C1O (configuration not stated) | 1.8 | – | 10000 | 19 | – | –
Nc1c(NCCP(=O)(O)O)c(=O)c1=O | 29 | – | – | – | – | –
